Measured values reported in ChEMBL document CHEMBL3421540, “Ensemble-based virtual screening for cannabinoid-like potentiators of the human glycine receptor α1 for the treatment of pain” (J Med Chem, 2015).
Calls of active or inactive are those of the source. The rule behind the calls is not given here.

Tests used:
Assay type in all cases: cell-based
[1] = target: T1, Glycine receptor subunit alpha-1 (Homo sapiens) (UniProt P23415); assay: Potentiation of human GlyR-alpha1 expressed in Xenopus laevis oocytes assessed as induction of glycine-activated currents at 10 uM after 1 to 4 days by two-electrode voltage clamp assay relative to control
T1 sequence (whole entry): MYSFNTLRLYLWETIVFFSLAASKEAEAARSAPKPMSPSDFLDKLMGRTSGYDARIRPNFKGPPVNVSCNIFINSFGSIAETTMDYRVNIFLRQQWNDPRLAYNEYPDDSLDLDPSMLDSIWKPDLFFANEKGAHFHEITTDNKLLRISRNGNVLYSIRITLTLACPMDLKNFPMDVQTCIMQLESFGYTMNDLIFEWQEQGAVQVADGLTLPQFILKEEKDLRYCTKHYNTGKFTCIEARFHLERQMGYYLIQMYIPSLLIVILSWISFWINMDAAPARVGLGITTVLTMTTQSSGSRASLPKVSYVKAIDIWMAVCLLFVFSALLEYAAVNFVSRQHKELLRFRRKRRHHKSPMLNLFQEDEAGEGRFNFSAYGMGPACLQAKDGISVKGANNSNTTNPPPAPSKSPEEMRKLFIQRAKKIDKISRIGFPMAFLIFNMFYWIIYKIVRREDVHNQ
Outline: (§1)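 RNA for hGlyR-α1 (25−50 ng) injected into stage 5−6 Xenopus laevis oocytes held at 17 °C in modified Barth's solution; two-electrode voltage clamp 1−4 days post-injection at −60 mV holding potential. Bath: 96 mM NaCl, 2 mM KCl, 1.8 mM CaCl2, 1 mM MgCl2, 5 mM HEPES, pH 7.0. Compound coapplied with glycine at EC5; potentiation of current scored.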

[2] = target: T2, Glycine receptor subunit alpha-1 (Homo sapiens, UniProt P23415); assay: Potentiation of human GlyR-alpha1 expressed in Xenopus laevis oocytes assessed as induction of glycine-activated currents after 1 to 4 days by two-electrode voltage clamp assay
T2 sequence (P23415 whole entry): T1 sequence (whole entry)
Outline: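 hGlyR-α1 RNA (25−50 ng) injected into stage 5−6 Xenopus oocytes, held at 17 °C in modified Barth's solution. Recorded 1−4 days later by two-electrode voltage clamp at −60 mV in 96 mM NaCl, 2 mM KCl, 1.8 mM CaCl2, 1 mM MgCl2, 5 mM HEPES, pH 7.0. Compounds coapplied with glycine at EC5, up to 10 μM. EC50 values also derived.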

[3] = target: T1, Glycine receptor subunit alpha-1 (Homo sapiens); assay: Potentiation of human GlyR-alpha1 expressed in Xenopus laevis oocytes assessed as induction of glycine-activated currents at 1 uM after 1 to 4 days by two-electrode voltage clamp assay relative to control; outline: as §1
[4] = target: Neuronal acetylcholine receptor subunit alpha-7 (Homo sapiens) (UniProt P36544); assay: Modulation of human alpha7 nAChR expressed in Xenopus laevis oocytes assessed as effect on acetylcholine-induced currents at 10 uM after 1 to 4 days by two-electrode voltage clamp assay relative to control
Outline: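 α7 nAChR RNA (25−50 ng) injected into stage 5−6 Xenopus oocytes, kept at 17 °C in modified Barth's solution. Two-electrode voltage clamp at −60 mV, 1−4 days post-injection. Bath: 96 mM NaCl, 2 mM KCl, 1.8 mM CaCl2, 1 mM MgCl2, 5 mM HEPES, pH 7.0. Compound coapplied with acetylcholine at EC50, used because of fast desensitization.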

Sequence of Neuronal acetylcholine receptor subunit alpha-7 (Homo sapiens) (P36544 whole entry): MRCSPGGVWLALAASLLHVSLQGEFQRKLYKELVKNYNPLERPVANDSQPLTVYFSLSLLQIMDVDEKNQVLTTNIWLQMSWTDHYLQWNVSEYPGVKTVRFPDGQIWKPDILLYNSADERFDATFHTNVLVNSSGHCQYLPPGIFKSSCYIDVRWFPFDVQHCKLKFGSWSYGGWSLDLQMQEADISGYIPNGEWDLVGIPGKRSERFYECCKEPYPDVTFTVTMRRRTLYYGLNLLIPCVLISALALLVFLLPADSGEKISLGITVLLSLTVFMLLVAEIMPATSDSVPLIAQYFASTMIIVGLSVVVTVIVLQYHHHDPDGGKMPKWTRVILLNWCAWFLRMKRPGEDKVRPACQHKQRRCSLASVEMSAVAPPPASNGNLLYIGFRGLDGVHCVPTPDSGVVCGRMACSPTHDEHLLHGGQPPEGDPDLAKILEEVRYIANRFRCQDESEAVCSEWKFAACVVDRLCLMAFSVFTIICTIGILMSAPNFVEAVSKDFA

Compound	%max [1] [%]	EC50 [2] [nM]	Activity [3] [%]	Activity [4]
CCCc1nc2c(C)cc(-c3nc4ccccc4n3C)cc2n1Cc1ccc(-c2ccccc2C(=O)O)cc1	210	3200	120	
C[C@@H](NCCCc1cccc(C(F)(F)F)c1)c1cccc2ccccc12	210	320	182	inactive
COc1ccc(-c2ccc3cc(C(=O)O)ccc3c2)cc1C12CC3CC(CC(C3)C1)C2	260	1300	172	inactive
CC1=C(CC(=O)O)c2cc(F)ccc2/C1=C\c1ccc([S+](C)[O-])cc1 (centres undefined)		380		inactive
O=C1NCN(c2ccccc2)C12CCN(CCCC(c1ccc(F)cc1)c1ccc(F)cc1)CC2		1200		
COc1cc(OC)c(NC(=O)Nc2cc(C)on2)cc1Cl	103		102	
Cc1nc2c([nH]1)-c1ccccc1N(C(=O)c1ccc(NC(=O)c3ccccc3-c3ccccc3)cc1)CC2	107		106	
COc1ccc(CCN2CCC(Nc3nc4ccccc4n3Cc3ccc(F)cc3)CC2)cc1 [ASTEMIZOLE]	280	4200	122	
C=C1CC[C@H](O)C/C1=C/C=C1\CCC[C@]2(C)[C@@H]([C@H](C)CCCC(C)C)CC[C@@H]12 [CHOLECALCIFEROL]	220	400	216	inactive
CCCCCc1cc(O)c2c(c1)OC(C)(C)[C@@H]1CCC(C)=C[C@@H]21 [DRONABINOL]	260	1300	162	
C[C@]12C=CC(=O)N[C@@H]1CC[C@@H]1[C@@H]2CC[C@]2(C)[C@@H](C(=O)Nc3cc(C(F)(F)F)ccc3C(F)(F)F)CC[C@@H]12 [DUTASTERIDE]		330		inactive
OC(c1cc(C(F)(F)F)nc2c(C(F)(F)F)cccc12)C1CCCCN1 (centres undefined) [MEFLOQUINE]	220	2500	126	
O=c1[nH]c2ccccc2n1C1CCN(CCCC(c2ccc(F)cc2)c2ccc(F)cc2)CC1 [PIMOZIDE]	510	1700	219	inactive
CNC(=O)c1cc(Oc2ccc(NC(=O)Nc3ccc(Cl)c(C(F)(F)F)c3)c(F)c2)ccn1 [REGORAFENIB]	200	1800	116	
Cc1nc2n(c(=O)c1CCN1CCC(c3noc4cc(F)ccc34)CC1)CCCC2 [RISPERIDONE]	190	320	180	inactive
